Compounds with a hit are over-represented: about 4.2% of the library has one in this group of screens.
SENP1 FRET inh: human SENP1 catalytic domain inhibitors, primary screen, biochemical, FRET, uHTS; Sentrin-specific protease 1 (Homo sapiens), Q9P0U3; inhibition, % at 10 µM; 360,000 compounds, 0.21% hits; recombinant SENP1 catalytic domain, CyPet-SUMO1-YPet FRET cleavage; AID 624204, 2012;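 active means inhibition at least 30% at 10 µM, raw YFP signal under a set limit, fluorescence ratio 0.5 to 1.5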
Target sequence (Q9P0U3 419-644 limits assumed): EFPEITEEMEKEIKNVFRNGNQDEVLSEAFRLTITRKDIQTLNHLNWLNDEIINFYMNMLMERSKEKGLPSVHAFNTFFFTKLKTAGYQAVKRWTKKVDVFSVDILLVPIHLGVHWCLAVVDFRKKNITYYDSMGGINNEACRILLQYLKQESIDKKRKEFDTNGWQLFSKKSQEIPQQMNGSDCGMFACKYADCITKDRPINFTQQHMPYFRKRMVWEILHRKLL
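Assay system – human recombinant His6-tagged SENP1 catalytic domain enzyme · Input – SENP1 enzyme, 20 pM final · Buffer or medium – Tris pH 8 buffer plus EDTA, NaCl, BME, BSA, NP40, catalase · Schedule – 50 min reaction at room temperature · Technique – FRET read of cyan and yellow fluorescence · Control set – no-enzyme wells low, DMSO-plus-enzyme wells high control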
HDAC3 inh: HDAC3 deacetylase inhibitors, primary screen, biochemical, fluorescence, cell-free homogeneous. inhibition, % at 8.3 µM. 320,000 compounds, 0.15% hits. recombinant HDAC3, fluorogenic peptide/trypsin coupled. AID 2718, 2010. Histone deacetylase 3 (Homo sapiens), O15379; in the data active means inhibition above about 26%, passing the limit was not always enough; inconclusive means no clear call, values can overlap the other calls
GAA850 FXN act: FXN promoter activators, primary screen, cell-based, luciferase luminescence, HEK293 lucGAA850; 360,000 compounds, 0.56% hits; activation, % at 6 µM; HEK293 lucGAA850 FXN promoter luciferase reporter, 24 h; percent of 10 µM SAHA response;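 active means activation above the average of all compounds screened plus 3 SD, cutoff fixed separately per campaign, cut at about 7.5% in these data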
M18AAP inhibitor: PfM18AAP inhibitors, malaria aminopeptidase, primary screen, biochemical, QFRET, recombinant enzyme; M18 aspartyl aminopeptidase (Plasmodium falciparum 3D7); H-Glu-NHMec fluorogenic cleavage; inhibition, % at 7.35 µM; 290,000 compounds, 1.2% hits;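 active means inhibition above the campaign mean inhibition over all tested compounds plus 3 SD, cut at about 28% in these data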
AHR act: AHR activators, primary screen, cell-based, luminescence, luciferase reporter, human. Aryl hydrocarbon receptor (Homo sapiens), P35869. AHR-responsive luciferase reporter cells. activation, % at 5 µM. 320,000 compounds, 2.5% hits; in the data active means activation above about 47%
CTSL1 counter: Fasciola hepatica cathepsin L1 inhibitors, primary screen, counter-screen for PFM18AAP inhibitor project, biochemical, QFRET, fluorogenic peptide substrate; recombinant F. hepatica cathepsin L1, Z-Leu-Arg-MCA fluorescence; inhibition, % at 5.96 µM; 300,000 compounds, 0.49% hits; AID 1906, 2009;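 active means inhibition above the mean of all tested compounds plus 3 SD, set per screening campaign, cut at about 17% in these data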
Hits are given with their value; – = inactive; ? = inconclusive; · = no result given.

SMILES	SENP1 FRET inh	HDAC3 inh	GAA850 FXN act	M18AAP inhibitor	AHR act	CTSL1 counter
CC(C)C[C@H](NC(=O)OC(C)(C)C)C(=O)N[C@@H](CO)[C@H](O)[C@@H]1C[C@@H]1C(=O)N1CCCC1	–	–	–	–	–	45
COc1cc(-c2csc(C)n2)ccc1O	–	–	–	–	–	–
Cc1cc(C(=O)NCCCn2ccnc2)sc1-c1ccccc1	–	–	–	–	70.3	–
CN1CCN(CC(=O)Nc2nnc(-c3cccs3)s2)CC1	–	–	–	–	111	–
O=C(NC1CCCN(Cc2ccc(Cl)cc2)C1)c1c(F)cccc1F (centres undefined)	–	–	–	–	–	28
COc1cccc2sc(NNC(=O)C3COc4ccccc4O3)nc12 (centres undefined)	–	–	–	–	–	–
N#Cc1ccc(NC(=O)c2nc(-c3ccccc3)n(-c3ccccc3)n2)cc1	–	–	–	–	–	–
CCC(=O)N1CCN(c2ccccc2NC(=S)NC(=O)c2ccco2)CC1	–	·	–	–	–	–
CCOC(=O)c1c(C)[nH]c(C)c1C(=O)CSc1nc2ccccc2[nH]1	–	–	–	–	58.5	–
O=c1oc2ccc(Br)cc2cc1-c1nc2ccccc2o1	–	–	–	–	–	–
N#Cc1c(NC(=O)CSc2nc(N)cc(=O)[nH]2)sc2c1CCCCCC2	–	–	–	–	–	–
Fc1ccc(-c2nc3n(n2)Cc2ccccc2-3)cc1	–	–	–	–	61	–
O=C(CSc1ccc(-c2cccnc2)nn1)N1CCCc2ccccc21	·	–	·	–	48.2	–
CCc1ccc(-n2cc(-c3ccc([N+](=O)[O-])cc3)[nH]c2=S)cc1	–	–	–	–	–	–
Cc1cccc(NS(=O)(=O)c2cccc(C(=O)NCC(c3ccc(F)cc3)N3CCOCC3)c2)c1 (centres undefined)	–	·	–	·	·	·
O=C(CN1C(=O)/C(=C/c2ccco2)SC1=S)Nc1ccc(O)c(C(=O)O)c1	–	?	–	–	–	–
COc1cc(NC(=O)c2cnc(N)s2)cc(C(=O)Nc2cccc(C(F)(F)F)c2)c1	–	–	–	·	–	–
O=C(COC(=O)Cc1cccs1)Nc1ccc(OC(F)(F)F)cc1	–	–	–	·	–	–
CN(CC(=O)Nc1cccc(F)c1)C(=O)c1ccc(C2SCCS2)cc1	–	59	–	·	–	–
CCc1ccc(NC(=O)NNC(=O)c2ccc3ccccc3c2O)cc1	–	–	–	28.5	·	·
COc1ccc(C(=O)CCc2ccccc2)cc1	–	–	–	–	–	–
COc1ccc(NC(=O)/C=C/c2ccccc2[N+](=O)[O-])c(OC)c1	–	–	–	–	76.8	–
CCOC(=O)N1CCC(Nc2c(OCC)c(=O)c2=O)CC1	–	–	–	–	–	36
COc1ccc2[nH]c(=O)c(CN(CCc3ccccc3)C(C)=O)cc2c1	–	–	–	–	–	–
CC1=CC(=O)[C@H]2C(C)(C)CCC[C@]2(C)[C@@]1(O)CO	–	–	–	–	–	49
SMILES	SENP1 FRET inh	HDAC3 inh	GAA850 FXN act	M18AAP inhibitor	AHR act	CTSL1 counter
CCCn1c(NC(=O)c2ccc(C)cc2)nc2ccccc21	–	–	–	–	48.6	–
Cc1ccc(-c2nc3c(Cl)cc(Cl)cc3c(=O)n2O)cc1	–	–	–	–	65.5	–
CC[N+](CC)(CC)CC(=O)Nc1c(C)cccc1C	–	–	–	·	–	21
O=c1cc(CN2CCN(c3ccc(Cl)c(Cl)c3)CC2)c2c(ccc3ccccc32)o1	–	·	·	·	·	·
COc1cc2c(cc1NC(=O)c1ccncc1)oc1ccccc12	–	–	–	–	64	–
COCCOC(=O)N/C=C\c1nc2ccccc2c(=O)[nH]1	–	–	–	–	55	–
Cc1ccc(-c2cnc(C(O)c3cc(F)cc(Cl)c3)[nH]2)cc1 (centres undefined)	–	·	–	·	·	·
COc1ccccc1NC(=O)CN(c1ccc(C23CC4CC(CC(C4)C2)C3)cc1)S(C)(=O)=O	–	–	9.4	–	–	–

Screens from PubChem.
